Assay results reported in ChEMBL document CHEMBL4602702, “Red-Emitting Dibenzodiazepinone Derivatives as Fluorescent Dualsteric Probes for the Muscarinic Acetylcholine M2 Receptor” (J Med Chem, 2020).

Tests used:
[1] = biological target: T1, Muscarinic acetylcholine receptor M2 (Homo sapiens, UniProt P08172); experiment: Displacement of [3H]-NMS from human muscarinic M2 receptor stably expressed in CHO-K9 cells by radioligand competitive binding assay; assay type: cell-based
T1 sequence (P08172 whole entry): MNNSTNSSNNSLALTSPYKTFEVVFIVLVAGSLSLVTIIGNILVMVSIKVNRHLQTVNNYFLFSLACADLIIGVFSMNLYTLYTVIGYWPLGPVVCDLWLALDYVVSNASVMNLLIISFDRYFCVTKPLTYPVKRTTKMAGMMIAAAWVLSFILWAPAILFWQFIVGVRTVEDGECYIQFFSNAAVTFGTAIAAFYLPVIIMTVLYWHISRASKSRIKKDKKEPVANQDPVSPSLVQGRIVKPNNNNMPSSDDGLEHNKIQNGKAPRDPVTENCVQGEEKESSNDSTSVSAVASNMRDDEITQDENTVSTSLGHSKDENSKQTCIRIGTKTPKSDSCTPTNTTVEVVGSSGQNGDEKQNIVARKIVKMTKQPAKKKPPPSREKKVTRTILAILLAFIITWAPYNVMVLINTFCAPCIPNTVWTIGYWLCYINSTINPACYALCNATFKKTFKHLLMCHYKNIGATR
Procedure, shortened: (§1)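 Equilibrium competition binding at live CHO-hMxR cells with [3H]NMS at M1 0.2, M2 0.2, M3 0.2, M4 0.1, M5 0.3 nM. […] Four-parameter logistic fit converted to pKi; at least three experiments in triplicate (some two).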

[2] = biological target: Muscarinic acetylcholine receptor M3 (Homo sapiens, UniProt P20309); experiment: Displacement of [3H]-NMS from human muscarinic M3 receptor stably expressed in CHO-K9 cells by radioligand competitive binding assay; assay type: cell-based; procedure, shortened: as §1
[3] = biological target: T2, Muscarinic acetylcholine receptor M1 (Homo sapiens, UniProt P11229); experiment: Displacement of [3H]-NMS from human muscarinic M1 receptor stably expressed in CHO-K9 cells by radioligand competitive binding assay; assay type: cell-based; procedure, shortened: as §1
T2 sequence (P11229 whole entry): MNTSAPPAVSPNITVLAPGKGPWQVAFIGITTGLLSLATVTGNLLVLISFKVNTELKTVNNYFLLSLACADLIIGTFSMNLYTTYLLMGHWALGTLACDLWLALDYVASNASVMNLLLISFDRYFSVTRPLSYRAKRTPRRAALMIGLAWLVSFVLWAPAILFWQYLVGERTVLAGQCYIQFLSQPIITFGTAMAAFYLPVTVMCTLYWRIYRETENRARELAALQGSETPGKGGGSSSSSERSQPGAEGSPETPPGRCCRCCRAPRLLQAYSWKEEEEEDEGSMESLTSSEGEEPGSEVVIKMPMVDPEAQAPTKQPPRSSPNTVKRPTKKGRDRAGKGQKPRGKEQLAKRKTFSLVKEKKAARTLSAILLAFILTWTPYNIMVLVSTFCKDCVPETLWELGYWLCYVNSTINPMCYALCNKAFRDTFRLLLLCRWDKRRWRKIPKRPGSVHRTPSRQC

[4] = biological target: T3, Muscarinic acetylcholine receptor M5 (Homo sapiens, UniProt P08912); experiment: Displacement of [3H]-NMS from human muscarinic M5 receptor stably expressed in CHO-K9 cells by radioligand competitive binding assay; assay type: cell-based; procedure, shortened: as §1
T3 sequence (P08912 whole entry): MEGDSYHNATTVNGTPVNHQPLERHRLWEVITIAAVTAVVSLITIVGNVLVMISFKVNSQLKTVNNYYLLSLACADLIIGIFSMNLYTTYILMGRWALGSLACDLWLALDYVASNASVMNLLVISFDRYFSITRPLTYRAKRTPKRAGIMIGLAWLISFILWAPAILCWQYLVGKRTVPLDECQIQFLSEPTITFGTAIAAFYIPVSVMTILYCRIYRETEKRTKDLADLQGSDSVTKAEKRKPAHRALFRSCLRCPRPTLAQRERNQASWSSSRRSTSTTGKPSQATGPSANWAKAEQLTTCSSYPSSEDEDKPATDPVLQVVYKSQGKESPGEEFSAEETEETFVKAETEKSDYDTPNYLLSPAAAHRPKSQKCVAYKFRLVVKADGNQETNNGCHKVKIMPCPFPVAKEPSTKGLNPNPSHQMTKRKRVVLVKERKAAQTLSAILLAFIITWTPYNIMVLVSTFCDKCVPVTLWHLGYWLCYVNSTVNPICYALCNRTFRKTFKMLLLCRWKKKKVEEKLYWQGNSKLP

[5] = biological target: T4, Muscarinic acetylcholine receptor M4 (Homo sapiens, UniProt P08173); experiment: Displacement of [3H]-NMS from human muscarinic M4 receptor stably expressed in CHO-K9 cells by radioligand competitive binding assay; assay type: cell-based; procedure, shortened: as §1
T4 sequence (P08173 whole entry): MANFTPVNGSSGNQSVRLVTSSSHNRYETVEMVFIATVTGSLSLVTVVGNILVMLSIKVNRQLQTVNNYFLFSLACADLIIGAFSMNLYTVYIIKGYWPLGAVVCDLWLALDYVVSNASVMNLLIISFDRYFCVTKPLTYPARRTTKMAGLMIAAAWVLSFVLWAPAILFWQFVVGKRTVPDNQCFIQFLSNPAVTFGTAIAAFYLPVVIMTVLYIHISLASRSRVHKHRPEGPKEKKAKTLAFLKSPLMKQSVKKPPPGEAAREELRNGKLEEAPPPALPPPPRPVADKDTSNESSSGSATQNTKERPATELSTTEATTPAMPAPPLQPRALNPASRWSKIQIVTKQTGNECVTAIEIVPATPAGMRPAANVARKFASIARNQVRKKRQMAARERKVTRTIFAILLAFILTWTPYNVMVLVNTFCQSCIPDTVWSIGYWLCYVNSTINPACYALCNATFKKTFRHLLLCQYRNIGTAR

[6] = Chemical stability of compound in PBS buffer assessed as retention time at pH 7.4 and 22 degree C measured up to 48 hrs by RP-HPLC analysis; assay type: physicochemical; conditions: pH 7.4, 48 h
Procedure, shortened: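 Fluorescent ligand stability checked in PBS pH 7.4 over 48 h by RP-HPLC on a C18 column with an aqueous TFA/acetonitrile gradient, oven at 25 °C, detection at 220 nm.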

[7] = biological target: T5, Muscarinic acetylcholine receptor M2 (Homo sapiens) (UniProt P08172); experiment: Binding affinity to human muscarinic M2 receptor expressed in […] cells assessed as unspecific binding at Kd incubated in dark at 22 degree C for 2 hrs in presence of atropine by FACSCalibur flow cytometric saturation binding study relative to control; assay type: cell-based
T5 sequence (whole entry): T1 sequence (P08172 whole entry)

[8] = biological target: T1, Muscarinic acetylcholine receptor M2; experiment: Binding affinity to human muscarinic M2 receptor expressed in […] cells incubated in dark at 22 degree C for 2 hrs by FACSCalibur flow cytometric saturation binding study; assay type: cell-based; conditions: read-out: Kd

Chain of Muscarinic acetylcholine receptor M3 (P20309 whole entry): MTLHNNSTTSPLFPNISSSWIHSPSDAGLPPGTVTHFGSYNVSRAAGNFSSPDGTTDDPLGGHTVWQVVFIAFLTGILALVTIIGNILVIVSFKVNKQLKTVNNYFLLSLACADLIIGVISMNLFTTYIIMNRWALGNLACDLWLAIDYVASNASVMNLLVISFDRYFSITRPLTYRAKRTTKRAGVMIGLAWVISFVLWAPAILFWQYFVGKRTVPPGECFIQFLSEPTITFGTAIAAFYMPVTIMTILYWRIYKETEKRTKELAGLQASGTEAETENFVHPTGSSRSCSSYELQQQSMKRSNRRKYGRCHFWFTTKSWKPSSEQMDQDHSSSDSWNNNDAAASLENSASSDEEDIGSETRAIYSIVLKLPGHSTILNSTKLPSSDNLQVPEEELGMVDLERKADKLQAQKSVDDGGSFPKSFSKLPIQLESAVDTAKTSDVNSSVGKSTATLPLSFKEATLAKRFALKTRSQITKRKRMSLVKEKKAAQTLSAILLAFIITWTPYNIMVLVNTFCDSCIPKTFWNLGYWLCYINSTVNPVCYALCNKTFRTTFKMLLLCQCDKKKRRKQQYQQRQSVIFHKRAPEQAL

SMILES	Ki [1] [nM]	Ki [2] [nM]	Ki [3] [nM]	Ki [4] [nM]	Ki [5] [nM]	Retention_time [6] [min]	Activity [7] [%]	Kd [8] [nM]
C[N+]1=C(/C=C/C=C/C=C2/N(CCCCCC(=O)NCCN3CCN(CCCCC4CCN(CC(=O)N5c6ccccc6NC(=O)c6ccccc65)CC4)CC3)c3ccccc3C2(C)C)C(C)(C)c2ccccc21	4.47	85.1	15.1	69.2	18.6	–	–	–
CC1(C)C(/C=C/C=C/C=C2/N(CCCCCC(=O)NCc3cc(C(=O)NCCNC(=O)CCc4cn(CCCCC5CCN(CC(=O)N6c7ccccc7NC(=O)c7ccccc76)CC5)cn4)cc(C(=O)NCCNC(=O)CCc4cn(CCCCC5CCN(CC(=O)N6c7ccccc7NC(=O)c7ccccc76)CC5)cn4)c3)c3ccccc3C2(C)C)=[N+](CCCCS(=O)(=O)[O-])c2ccccc21	1.41	–	–	–	–	–	–	–
C[N+]1=C(/C=C/C=C/C=C2/N(CCCCCC(=O)NCCCCC3CCN(CC(=O)N4c5ccccc5NC(=O)c5ccccc54)CC3)c3ccccc3C2(C)C)C(C)(C)c2ccccc21	53.7	631	120	288	67.6	–	–	–
CC1(C)C(/C=C/C=C/C=C2/N(CCCCCC(=O)NCCNC(=O)CCc3cn(CCCCC4CCN(CC(=O)N5c6ccccc6NC(=O)c6ccccc65)CC4)cn3)c3ccccc3C2(C)C)=[N+](CCCCS(=O)(=O)[O-])c2ccccc21	0.933	–	–	–	–	–	–	–
CC1(C)C(/C=C/C=C/C=C2/N(CCCCCC(=O)NCCCCC3CCN(CC(=O)N4c5ccccc5NC(=O)c5ccccc54)CC3)c3ccccc3C2(C)C)=[N+](CCCCS(=O)(=O)[O-])c2ccccc21	141	871	347	871	200	–	–	–
CC1(C)C(/C=C/C=C/C=C2/N(CCCCCC(=O)NCc3cc(C(=O)NCCN4CCC(N5CCC(n6c(=O)[nH]c7ccccc76)CC5)CC4)cc(C(=O)NCCN4CCN(CCCCC5CCN(CC(=O)N6c7ccccc7NC(=O)c7ccccc76)CC5)CC4)c3)c3ccc(S(=O)(=O)[O-])cc3C2(C)C)=[N+](CCCCS(=O)(=O)O)c2ccccc21.O=C(O)C(F)(F)F.O=C(O)C(F)(F)F.O=C(O)C(F)(F)F.O=C(O)C(F)(F)F	0.257	21.9	2.29	30.9	2.57	18	10	0.65
NCc1cc(C(=O)NCCNC(=O)CCc2cn(CCCCC3CCN(CC(=O)N4c5ccccc5NC(=O)c5ccccc54)CC3)cn2)cc(C(=O)NCCNC(=O)CCc2cn(CCCCC3CCN(CC(=O)N4c5ccccc5NC(=O)c5ccccc54)CC3)cn2)c1	0.269	–	–	–	–	–	–	–
